Consider 26 compounds from ChEMBL document CHEMBL1130386, “Structure-activity relationship of newly synthesized quinoline derivatives for reversal of multidrug resistance in cancer” (1997).

The subject of this assay is K562. In words: MDR-reversing activity in K562/ADM cells at 1 uM concentration of [3H]-VCR (vincristine), activity expressed relative to verapamil. The assay is classed as functional, Homo sapiens. Put shortly:
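K562/ADM cells at 1.5 × 10^6/mL in growth medium with 10 mM HEPES were incubated at 37 °C with 30 nM [3H]VCR (5.6 Ci/mmol), with or without modulator (1 µM) or verapamil. At intervals, aliquots were spun through a 4:1 silicone oil/liquid paraffin layer. Pellets were lysed overnight in 0.5 N KOH and counted by liquid scintillation. Intracellular VCR was scaled to verapamil.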
Consider `OC(COc1cccc2ncccc12)CN1CCN(C2c3ccccc3CCc3ccccc32)CC1` (stereo unspecified), for which the Activity was 371%.
`OC(COc1cccc2ncccc12)CN1CCN(C2c3ccccc3COc3ccccc32)CC1` (stereo unspecified): the Activity came out at 414%.
In the case of `O=C(C(c1ccc(F)cc1)c1ccc(F)cc1)N1CCN(CC(O)COc2cccc3ncccc23)CC1` (stereo unspecified) it was 263%; in that of `OC(COc1cccc2ncccc12)CN1CCN(CC(c2ccccc2)c2ccccc2)CC1` (stereo unspecified), 327%; in that of `OC(COc1cccc2ncccc12)CN1CCC(=C(c2ccc(F)cc2)c2ccc(F)cc2)CC1` (stereo unspecified), 246%.
In the case of `O=C(C1c2ccccc2Oc2ccccc21)N1CCN(CC(O)COc2cccc3ncccc23)CC1` (stereo unspecified) it was 279%.
Next, `O=C(C1c2ccccc2-c2ccccc21)N1CCN(CC(O)COc2cccc3ncccc23)CC1` (stereo unspecified): 213%.
`OC(COc1cccc2ncccc12)CN1CCN(C(c2ccccc2)c2cccs2)CC1` (stereo unspecified): the Activity came out at 428%.
Next, `OC(COc1ccccc1)CN1CCN(C(c2ccccc2)c2ccccc2)CC1` (stereo unspecified): 56%.
Turning to `CCCCCCCCCCCCCCCCCCN1CCN(CC(O)COc2cccc3ncccc23)CC1` (stereo unspecified), the Activity stood at 55%.
In the case of `OC(COc1cccc2ncccc12)CN1CCN(Cc2ccccc2)CC1` (stereo unspecified) it was 123%; in that of `OC(COc1cccc2ncccc12)CN1CCN(C(c2ccc(F)cc2)c2ccc(F)cc2)CC1` (stereo unspecified), 265%; in that of `OC(COc1cccc2ncccc12)CN1CCN(C(c2ccccc2)c2ccccc2)CC1` (stereo unspecified), 358%.
In the case of `COc1ccc(C(c2ccc(OC)cc2)N2CCN(CC(O)COc3cccc4ncccc34)CC2)cc1` (stereo unspecified) it was 260%; in that of `O=C1C(=O)N(C2c3ccccc3CCc3ccccc32)CCN1CC(O)COc1cccc2ncccc12` (stereo unspecified), 81%; in that of `OC(COc1cccc2ncccc12)CN1CCN(C2c3ccccc3-c3ccccc32)CC1` (stereo unspecified), 229%.
In the case of `OC(CNCCC(c1ccccc1)c1ccccc1)COc1cccc2ncccc12` (stereo unspecified) it was 343%; in that of `OC(CNCC(c1ccccc1)c1ccccc1)COc1cccc2ncccc12` (stereo unspecified), 117%; in that of `CN1CCN(CC(O)COc2cccc3ncccc23)CC1` (stereo unspecified), 47%.
In the case of `OC(COc1cccc2ncccc12)CN1CCN(C2c3ccccc3CCc3cccnc32)CC1` (stereo unspecified), the Activity came out at 316%.
Next, `OC(COc1cccc2ncccc12)CN1CCN(C(c2ccccc2)c2ccc(Cl)cc2)CC1` (stereo unspecified): 243%; `OC(COc1cccc2ccccc12)CN1CCN(C(c2ccccc2)c2ccccc2)CC1` (stereo unspecified): 32%; `OC(COc1cccc2ncccc12)CN1CCNCC1` (stereo unspecified): 65%.
In the case of `OC(COc1cccc2ncccc12)CN1CCC(=C2c3ccccc3CCc3ccccc32)CC1` (stereo unspecified), the Activity came to 374%.
Next, `OC(COc1cccc2ncccc12)CN1CCC(=C(c2ccccc2)c2ccccc2)CC1` (stereo unspecified): 309%; `O=C(C(c1ccccc1)c1ccccc1)N1CCN(CC(O)COc2cccc3ncccc23)CC1` (stereo unspecified) [DOFEQUIDAR]: 381%.
